Measured values pooled from the literature.
Compare with care: the assays were run in different laboratories.
Target: Serine/threonine-protein kinase 25 (STK25, Homo sapiens, UniProt O00506)

N#CC1(c2ccccn2)CCN(Cc2cc(C(=O)O)c(=O)n3ccccc23)CC1
remaining binding (cell-free assay, competition with immobilised ligand; 1 µM): 100%

O=c1[nH]c2ccccc2n1C1CCN(Cc2ccc(-c3[nH]c4cc5ncnc5cc4nc3-c3ccccc3)cc2)CC1
remaining signal (cell-free assay; 0.5 µM): 89.8%

Cc1nn(C)cc1-c1nc2c(N3CCN(Cc4ccc(Cl)cc4)CC3)c(Cl)cnc2[nH]1
remaining binding (binding, competition with immobilised ligand; 1 µM): 70%

COc1ncccc1-c1cnn2ccc(N3CCN(C(=O)OC(C)C)CC3)nc12
remaining binding (binding, competition with immobilised ligand; 1 µM): 65%

COCc1c(-c2cc3cc(C)cc(OC)c3s2)c2c(N)ncnn2c1CN1CCNC(=O)C1
inhibition (cell-free assay, competition with immobilised ligand; 1 µM): 87%

Cn1cc(-c2cccc(N3CCc4c(sc5c4CC(C)(C)C5)C3=O)c2CO)cc(Nc2ccncn2)c1=O
inhibition (enzyme activity, inhibitor; 1 µM): -13%

Nc1ncc(-c2nc(N3CCOCC3)nc(N3CCOCC3)n2)c(C(F)F)n1
remaining binding (binding, competition with immobilised ligand; 10 µM): 93%

Cn1cc(-c2cc(F)cc(N3CCn4c(cc5c4CCCC5)C3=O)c2CO)cc(Nc2ccc(N3CCN(C4COC4)CC3)cn2)c1=O
inhibition (enzyme activity, inhibitor; 0.1 µM): 8%

Cn1cncc1[C@](O)(COc1ccc(C#N)cc1-c1ccc(OC(F)(F)F)cc1)c1ccc(C#N)cc1
remaining binding (cell-free assay, competition with immobilised ligand; 1 µM): 91%

CC(C)(C)c1cc(C=C(C#N)C#N)cc(Br)c1O
remaining activity (enzyme activity, inhibitor; 0.5 µM): 102%
